As a reminder, the IC50 is the midpoint of a concentration-inhibition curve. Broadly, the Kp is tissue or fluid exposure divided by exposure in the circulation.

Series [1] has as its target T1, Fatty-acid amide hydrolase 1 (Homo sapiens, UniProt O00519).
T1 sequence (O00519 whole entry): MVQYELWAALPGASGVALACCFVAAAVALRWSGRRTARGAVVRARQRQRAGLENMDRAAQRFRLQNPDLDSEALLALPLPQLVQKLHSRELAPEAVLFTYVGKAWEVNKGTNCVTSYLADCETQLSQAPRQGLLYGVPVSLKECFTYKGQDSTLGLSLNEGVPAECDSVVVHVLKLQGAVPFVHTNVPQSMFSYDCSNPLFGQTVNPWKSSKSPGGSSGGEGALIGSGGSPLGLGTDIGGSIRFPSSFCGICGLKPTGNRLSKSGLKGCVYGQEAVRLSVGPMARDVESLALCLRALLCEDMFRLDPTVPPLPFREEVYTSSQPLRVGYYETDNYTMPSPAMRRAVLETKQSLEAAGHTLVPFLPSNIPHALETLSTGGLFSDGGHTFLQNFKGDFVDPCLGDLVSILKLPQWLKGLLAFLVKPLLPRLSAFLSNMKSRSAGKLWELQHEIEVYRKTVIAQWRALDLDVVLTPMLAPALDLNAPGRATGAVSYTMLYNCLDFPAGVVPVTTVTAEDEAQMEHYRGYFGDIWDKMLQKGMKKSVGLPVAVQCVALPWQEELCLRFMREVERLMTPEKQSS
Nature of the series: Inhibition of human FAAH assessed as kinact/Ki ratio incubated for 30 min in presence of glutamate dehydrogenase by 384-well format microplate reader assay.

Series [2] concerns the target T2, Fatty-acid amide hydrolase 1 (Homo sapiens) (UniProt O00519).
T2 sequence (whole entry): T1 sequence (O00519 whole entry)
Nature of the series: Inhibition of FAAH in human brain at 100 uM in presence of FP-rhodamine by competitive activity-based protein profiling method. It counts as tissue-based. The procedure, abridged:
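Competitive ABPP on human and mouse brain, liver and heart proteomes (membrane and soluble fractions), exposed to compound at 10 or 100 μM or to DMSO. Serine hydrolases were then labeled with FP-rhodamine. Gels were read by fluorescence scanning, and loss of band labeling (FAAH or other hydrolases by kDa) was judged.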

Series [3] has as its system Rattus norvegicus. Nature of the series: Antihyperalgesic activity in CFA induced Sprague-Dawley rat assessed as inhibition of mechanical allodynia at 0.1 mg/kg, po measured for 4 hrs by von frey test. It counts as functional, organism-based. The procedure, abridged: (§1)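 Male Sprague-Dawley rats (200–250 g) given 150 μl CFA (1 mg/ml in mineral oil) intraplantar in the hind paw. Mechanical paw withdrawal thresholds read with Von Frey hairs on day 5 postinjection. Dosed orally as nanocrystalline suspension in 2% polyvinylpyrrolidone/0.15% SDS in water, 10 ml/kg. PWTs taken 4 h postdose for dose-response, or at 1, 2, 4, 8, 24 h for time course.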

Series [4] deals with T3, Fatty-acid amide hydrolase 1 (Rattus norvegicus) (UniProt P97612).
T3 sequence (whole entry): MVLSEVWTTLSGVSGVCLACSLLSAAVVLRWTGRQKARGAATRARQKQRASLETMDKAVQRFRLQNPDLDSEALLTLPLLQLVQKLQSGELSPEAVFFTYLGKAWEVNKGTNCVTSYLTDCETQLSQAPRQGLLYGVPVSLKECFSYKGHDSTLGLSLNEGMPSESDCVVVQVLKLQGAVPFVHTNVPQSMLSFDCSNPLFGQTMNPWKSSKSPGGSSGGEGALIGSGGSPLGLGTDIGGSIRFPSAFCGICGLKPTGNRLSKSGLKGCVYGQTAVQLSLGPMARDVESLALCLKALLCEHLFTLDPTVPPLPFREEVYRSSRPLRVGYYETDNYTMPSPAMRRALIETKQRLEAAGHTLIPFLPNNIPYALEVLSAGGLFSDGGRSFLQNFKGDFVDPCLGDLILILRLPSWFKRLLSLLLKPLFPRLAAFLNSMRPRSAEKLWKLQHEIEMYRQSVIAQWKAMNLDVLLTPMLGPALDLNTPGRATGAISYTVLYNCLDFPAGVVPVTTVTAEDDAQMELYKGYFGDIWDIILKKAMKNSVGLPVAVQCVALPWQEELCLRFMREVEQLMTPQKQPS
The series can be described thus: In vivo inhibition of FAAH in CFA induced Sprague-Dawley rat WBC assessed as elevation of AEA level at 0.1 to 10 mg/kg, po using 3H-labeled AEA as substrate. It counts as functional, organism-based. The settings on record: dose 0.1-10 mg/kg.

Series [5] in a line: Ratio of drug concentration in CFA induced Sprague-Dawley rat brain to plasma at 0.1 to 10 mg/kg, po by LC/MS analysis. The format is ADME, organism-based. The settings on record: brain and plasma, dose 0.1-10 mg/kg. A digest of the protocol:
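Male Sprague-Dawley rats (200–250 g) received 150 μl CFA (1 mg/ml suspension in mineral oil) into the plantar hind paw. On day 5 they were dosed orally at 0.003–10 mg/kg as a nanocrystalline suspension in 2% polyvinylpyrrolidone/0.15% SDS in H₂O at 10 ml/kg. Drug levels were measured in brain tissue and plasma in the dose-response study, where PWTs were read at 4 h post-dose.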

The test system of series [6] is Rattus norvegicus. The series can be described thus: Antihyperalgesic activity in CFA induced Sprague-Dawley rat assessed as partial reduction of mechanical allodynia at 3 mg/kg, po in presence of CB2 antagonist SR144528 by von frey test. It counts as functional, organism-based. A digest of the protocol: as §1
The subject of series [7] is Rattus norvegicus. Nature of the series: Antihyperalgesic activity in CFA induced Sprague-Dawley rat assessed as complete reduction of mechanical allodynia at 3 mg/kg, po in presence of CB1 antagonist SR141716 and CB2 antagonist SR144528 by von frey test. The format is functional, organism-based. The procedure, abridged: as §1
Series [8] concerns Mus musculus. Nature of the series: Antinociceptive activity in C57BL6/J mouse assessed as effect in catalepsy at 1 to 10 mg/kg, po administered for 4 hrs. It counts as functional, organism-based. The following applies: dose 1-10 mg/kg. The procedure, abridged: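 Male C57BL/6J mice, 7 weeks old, n = 8/group, dosed orally at 1 or 10 mg/kg in PEG 300 (4 ml/kg). Tetrad tested 4 h postdose: locomotor activity, tail-immersion thermal nociception, catalepsy (assessed 60 s), body temperature. Means ± S.E.M. versus vehicle.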

Series [9] deals with Mus musculus. Nature of the series: In vivo inhibition of rhodamine-azide tagged FAAH expressed in mouse brain at 1 mg/kg, po by CC-ABPP method based in-gel fluorescence scanning analysis. The format is functional, organism-based.

Molecules are shown by their SMILES. The source made the active and inactive calls.

As to `O=C(Nc1cccnn1)N1CCC(=Cc2cccc(Oc3ccc(C(F)(F)F)cn3)c2)CC1`, in series [1], the IC50 stood at 10.7 nM. In addition, the inhibition entry in [2], in series [4] and in series [9] was “Active” in each case. Further, the result in series [3], in [6] and in series [7] was Active. For the same molecule, in [5], the partition ratio (Kp) was determined as 1.3. Moreover, the Activity entry in [8] is “Non-Toxic”.
